Experimental data pooled from the literature.
Target: Tyrosine-protein kinase TXK (TXK, Homo sapiens, UniProt P42681)
One construct used (P42681 1-527): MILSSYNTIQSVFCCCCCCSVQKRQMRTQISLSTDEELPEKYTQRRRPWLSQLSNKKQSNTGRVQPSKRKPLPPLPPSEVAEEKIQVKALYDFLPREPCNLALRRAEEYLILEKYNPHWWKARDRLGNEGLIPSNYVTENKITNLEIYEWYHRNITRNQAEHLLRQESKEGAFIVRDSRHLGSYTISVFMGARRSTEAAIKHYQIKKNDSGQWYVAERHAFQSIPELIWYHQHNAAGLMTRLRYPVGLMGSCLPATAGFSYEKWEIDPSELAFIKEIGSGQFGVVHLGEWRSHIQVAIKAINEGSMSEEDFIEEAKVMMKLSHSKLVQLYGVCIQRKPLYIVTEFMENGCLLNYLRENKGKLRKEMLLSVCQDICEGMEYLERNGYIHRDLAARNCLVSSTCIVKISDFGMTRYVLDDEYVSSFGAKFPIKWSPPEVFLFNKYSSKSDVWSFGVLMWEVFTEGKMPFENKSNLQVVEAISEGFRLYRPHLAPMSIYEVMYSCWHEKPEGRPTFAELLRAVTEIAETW

CN(C)c1nccc(-c2cnc3ncccn23)n1 — remaining binding (binding; 1 µM): 98%
COc1cnc(Nc2cccc(S(N)(=O)=O)c2)nc1N1CCN(c2ccccc2)C(=O)C1 — remaining binding (binding, competition with immobilised ligand; 1 µM): 100%
c1cnn2ncc(-c3ccnc(N4CCC45COC5)n3)c2c1 — remaining binding (binding; 1 µM): 100%
Cn1nc(C(F)(F)F)cc1-c1cnc(N2CCc3cc(S(=O)(=O)Nc4c(F)cc(Cl)cc4F)cc(N4CCCC4=O)c32)nc1 — remaining binding (binding, competition with immobilised ligand; 1 µM): 100%
Nc1ncc2c(n1)-c1c([nH]c3ccc(C#CC4CC4)cc13)CCCC2 — remaining binding (binding, competition with immobilised ligand; 1 µM): 99%
Cc1cc(-n2nc(Cc3cc(F)cc(C(F)(F)F)c3)nc2C)ccc1C(N)=O — remaining binding (binding, competition with immobilised ligand; 1 µM): 84%
O=C(NCCCN1CCOCC1)c1ccc(Nc2ncc(Cl)c(-c3ccc(Cl)s3)n2)cc1 — remaining binding (binding, competition with immobilised ligand; 1 µM): 99%
FC(F)(F)Oc1cccc(-c2cnc3ccc(-c4ccncc4)nn23)c1 — remaining binding (binding, competition with immobilised ligand; 5 µM): 55%
CNCc1ccccc1-c1csc([C@H](C)Nc2nc(C)nc3cc(OC)c(OC)cc23)c1 — remaining binding (cell-free assay, competition with immobilised ligand; 1 µM): 100%
O=C(c1ccc(Nc2nccc(-c3cc4ccccc4s3)n2)cc1)N1CCC(N2CCCC2)CC1 — remaining binding (binding, competition with immobilised ligand; 1 µM): 92%
O=C(NCC1CCOCC1)c1n[nH]cc1NC(=O)c1c(F)cccc1F — remaining binding (binding, competition with immobilised ligand; 1 µM): 100%
CCCOc1ccc([C@@H]2[C@@H](C(=O)O)[C@H](c3ccc4c(c3)OCO4)CN2CC(=O)Nc2c(CC)cccc2CC)cc1 — remaining binding (binding, competition with immobilised ligand; 1 µM): 100%
CC1CCCN1c1nccc(-c2cnn3ncccc23)n1 (stereo not shown) — remaining binding (binding; 1 µM): 100%
COc1ncc2cc3ccccc3nc2c1C#N — remaining binding (binding, competition with immobilised ligand; 5 µM): 93%
N[C@@H]1CCN(c2nccc(-c3cnn4ncccc34)n2)C1 — remaining binding (binding; 1 µM): 100%
O=C(NCCCN1CCOCC1)c1ccc(Nc2nccc(-c3cc4ccccc4s3)n2)cc1 — remaining binding (binding, competition with immobilised ligand; 1 µM): 86%
F[C@@H]1CCN(c2nccc(-c3cnn4ncccc34)n2)C1 — remaining binding (binding; 1 µM): 73%
CCc1ccccc1C(=O)Nc1n[nH]c2c(C)c(F)c(C3C(C#N)=C(C)N(C)C(C)=C3C#N)cc12 — remaining binding (binding, competition with immobilised ligand; 1 µM): 84%
Cc1cnn2ncc(-c3ccnc(N(C)C)n3)c2c1 — remaining binding (binding; 1 µM): 100%
CNC(=O)[C@@H]1CC[C@@H](n2c(-c3ccc4cnccc4c3)nc3ccc(C(=O)NCc4cccc(C(N)=O)c4)cc32)C1 — remaining binding (binding, competition with immobilised ligand; 1 µM): 100%
CCOCCn1cc(C(=O)Nc2ccc(-n3nc(-c4cccnc4)cc3C(F)(F)F)cn2)ccc1=O — remaining binding (binding, competition with immobilised ligand; 1 µM): 81%
C[C@H]1CCN(c2nccc(-c3cnn4ncccc34)n2)C1 — remaining binding (binding; 1 µM): 90%
